# Active and inactive are the calls of the source.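 How the source made its calls: active means Toxic to Huh-7.5 liver cells, with CC50, the dose killing half the cells, at most 24 µM; inactive means CC50 above 24 µM.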
# Test system: Huh-7.5 viability, XTT absorbance
# Assay: Huh-7.5 cell cytotoxicity, late-stage follow-up, cytotoxicity control for HCV core dimerization inhibitor project, XTT absorbance, powder samples (AID 651583)
# In short: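 Material – Huh-7.5 cell line, viability by mitochondrial dehydrogenase activity · Replication – triplicate wells per concentration · Measure – CC50 from four-parameter sigmoidal fit of % inhibition versus DMSO · Benchmarks – DMSO control, cell-free compound blanks · Times – 72 h compound exposure at 37 °C · Technique – XTT-PMS absorbance, 450/650 nm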
row,Structure (SMILES),CC50
1,Cc1ccc(Cc2c(C)nc3nc(SCC(=O)NCCN4CCN(Cc5ccc(F)cc5)CC4)nn3c2C)cc1,180 µM (inactive)
2,Cc1ccc(Cc2c(C)nc3nc(SCC(=O)NCCN4CCCN(S(=O)(=O)c5ccccc5)CC4)nn3c2C)cc1,9.51 µM
3,Cc1ccc(Cc2c(C)nc3nc(SCC(=O)NCCN4CCN(Cc5ccc(Cl)cc5)CC4)nn3c2C)cc1,> 4 µM (inactive)
4,Cc1ccc(Cc2c(C)nc3nc(SCC(=O)NCCN4CCCN(S(C)(=O)=O)CC4)nn3c2C)cc1,193 µM (inactive)
5,Cc1ccc(Cc2c(CCc3ccccc3)nc3nc(SC(Cc4ccccc4)C(=O)NCCN4CCOCC4)nn3c2C)cc1 (stereo unspecified),22.1 µM
6,Cc1ccc(Cc2c(C)nc3nc(SCC(=O)NCCN4CCN(S(=O)(=O)c5ccccc5)CC4)nn3c2C)cc1,37.6 µM (inactive)
7,Cc1ccc(Cc2c(C)nc3nc(SCC(=O)NCCN4CCOCC4)nn3c2C)cc1,> 12 µM (inactive)
8,Cc1ccc(Cc2c(C)nc3nc(SCC(=O)NCCN4CCNCC4)nn3c2C)cc1,33.8 µM (inactive)
9,Cc1ccc(Cc2c(C)nc3nc(SCC(=O)NCCN4CCCN(S(=O)(=O)c5ccc(C)cc5)CC4)nn3c2C)cc1,13.8 µM
10,Cc1ccc(Cc2c(C)nc3nc(SCC(=O)NCCN4CCCCCC4)nn3c2C)cc1,42.6 µM (inactive)
11,Cc1ccc(Cc2c(C)nc3nc(SCC(=O)NCCN4CCN(CCc5ccccc5)CC4)nn3c2C)cc1,> 36 µM (inactive)

# From PubChem BioAssay AID651583 (The Scripps Research Institute Molecular Screening Center, 2012)
